Shown are actives, neighbours in structure and some others; about 0.58% of the full set was active somewhere.
PDI inh = PDI (human) enzyme inhibition; AID 588391; inhibition, % at 10 µM; 350,000 tested, 0.052% active; P07237; PDI insulin aggregation turbidity, A650, 90 min;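 active = mean inhibition across replicates of 30% or more, whatever share of single replicates reach that level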
miR122 inh = miR-122 inhibition in Huh7 cells. activation (reporter increase), % at 12.5 µM. Huh7 miR-122 Renilla luciferase sensor, 48 h; neutral wells = 0, positive control = 100. 340,000 tested, 0.3% active;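 active = mean replicate activation score at least 90 and every replicate individually at or above 90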;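 also: higher luciferase means less miR-122 activity so hits act as miR-122 inhibitors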
ERp5 inh = inhibitors of human ERp5; ERp5 insulin aggregation, absorbance 650 nm, 90 min; Q15084; 350,000 tested, 0.05% active; inhibition, % at 9.99 µM;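 active = mean replicate inhibition above about 25%, with every replicate also reaching it, limit read from the data, passing the limit was not always enough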
Target sequence (Q15084 whole entry, looked up): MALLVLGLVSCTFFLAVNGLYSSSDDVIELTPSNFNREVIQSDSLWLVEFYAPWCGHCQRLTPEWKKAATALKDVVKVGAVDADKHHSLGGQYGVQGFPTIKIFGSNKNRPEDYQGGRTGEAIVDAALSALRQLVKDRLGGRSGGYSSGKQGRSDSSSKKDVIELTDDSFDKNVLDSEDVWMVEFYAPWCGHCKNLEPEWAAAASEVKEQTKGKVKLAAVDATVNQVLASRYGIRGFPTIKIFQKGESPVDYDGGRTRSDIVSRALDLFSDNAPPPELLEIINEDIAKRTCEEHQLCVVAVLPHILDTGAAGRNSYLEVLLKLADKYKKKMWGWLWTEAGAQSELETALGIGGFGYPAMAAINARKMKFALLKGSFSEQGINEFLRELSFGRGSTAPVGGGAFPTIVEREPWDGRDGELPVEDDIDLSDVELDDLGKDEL
Cneo AK release = causes C. neoformans cell lysis; 360,000 tested, 0.2% active; lysis activity, % at 15 µM; adenylate kinase release luminescence, 4 h; normalised: neutral wells 0, clomiphene wells 100;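 active = mean lysis activity across replicates of at least 80%, whatever share of replicates individually reach that level; inactive = mean lysis activity below 80%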
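Assay system: Cryptococcus neoformans yeast cells / Dosing: single-point compound dose / Timing: 4 h at 37 °C static, read 1 h later / Measured by: luminescence of released adenylate kinase using an AK detection reagent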
PglD DTNB = blocks C. jejuni PglD acetyltransferase activity; AID 602405; purified PglD enzyme, DTNB colorimetric CoA detection; 360,000 tested, 0.098% active; inhibition, % at 12.5 µM; in the data active = inhibition above about 16%, passing the limit was not always enough
PvdQ inh = blocks Pseudomonas aeruginosa PvdQ acylase activity | purified PvdQ acylase, fluorescence plate reader | inhibition, % at 10 µM | 340,000 tested, 0.063% active | AID 488965; in the data active = inhibition above about 30%, passing the limit was not always enough;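 also: 0% = vehicle neutral wells and 100% = reference inhibitor wells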
The depositor's hits bear a star; x = no result given; ! = not active in a repeat; [ ] = another dose, or the depositor's remark.

SMILES	PDI inh	miR122 inh	ERp5 inh	Cneo AK release	PglD DTNB	PvdQ inh
O=C(NCCN1CCCCC1)[C@@H]1N[C@@H]2c3ccc(-c4ccncc4)c(=O)n3C[C@@H]2[C@H]1CO	x	35[16.7 µM]	-3	103*	2	x
Cc1cc(Cl)c(S(=O)(=O)Nc2ccon2)cc1OCC(=O)NC1CCCCC1	0	-11	x	-1	-4	-11
O=S(=O)(Nc1cccc(F)c1)c1cccc2nsnc12	1	4	-9	1	-2	-15
COc1cccc(S(=O)(=O)N[C@H]2CC[C@@H](CCn3cc(-c4ccccc4OC)nn3)O[C@H]2CO)c1	x	x	6	-6	0	x
Cc1ccc(NS(=O)(=O)c2cccc3nsnc23)cc1C	-33	114*	2	0	-2	1
COc1ccc(N=C(C)C2=C(O)CSC2=O)cc1	-2	4	17	-9	0	44*
CCN(CC(=O)NCc1cccs1)C(=O)c1cccc(S(=O)(=O)Nc2ccc(C)cc2)c1	0	80	-2	1	0	-6
Cc1ccc(CN2CCC[C@]3(N[C@H](c4ccc(C)cc4)[C@@H]4C(=O)N(C)C(=O)[C@@H]43)C2=O)cc1	3	-9	2	0	-2	x
C[C@H]1CN([C@@H](C)CO)C(=O)CCCn2cc(nn2)CO[C@H]1CN(C)C(=O)Nc1ccccc1C(F)(F)F	x	-5[16.7 µM]	x	x	x	x
O=C(Nc1cccc(S(=O)(=O)Nc2ccc(Cl)cc2)c1)c1ccccn1	-5	129*	5	3	1	10
Cc1cc(C(O)c2ncc(-c3ccccc3F)[nH]2)ccc1F (configuration not stated)	-6	136*	-1	1	-2	x
C[C@@H]1CN([C@@H](C)CO)C(=O)c2ccccc2-c2ccccc2CO[C@H]1CN(C)C(=O)CCN(C)C	x	x	6	-1	1	x
CCCNC(=O)N1C[C@@H](C)[C@@H](OC)CN(C)C(=O)c2cc(NS(=O)(=O)CC(F)(F)F)ccc2OC[C@H]1C	x	x	-2	-4	-3	x
C[C@H]1CN([C@@H](C)CO)C(=O)Cc2cc(N(C)C)ccc2O[C@@H]1CN(C)C(=O)Nc1ccc(C(F)(F)F)cc1	x	0[16.7 µM]	0	142*	2	x
C[C@H](CO)N1C[C@H](C)[C@@H](CN(C)C(=O)Nc2cccc3ccccc23)Oc2ccc(NC(=O)Nc3ccccc3)cc2C1=O	x	-1[16.7 µM]	0	0	-3	x
Nc1ccc(N2CCOCC2)c2nonc12	66*	-3	22	-2	-3	-12
COc1ccc(S(=O)(=O)N(C)C[C@@H]2Oc3ccc(N(C)C)cc3C(=O)N([C@H](C)CO)C[C@H]2C)cc1	x	-4[16.7 µM]	0	-5	2	x
O=C(C[C@H]1CC[C@@H]2[C@H](COC[C@@H](O)CN2Cc2ccc(Cl)cc2)O1)NCc1ccccc1Cl	x	2[16.7 µM]	-1	-2	1	x
CCc1ccc(-c2cc(C(=O)NCc3ccccn3)c3ccccc3n2)cc1	5	148*	x	x	x	0
OC[C@H]1Nc2ccc(C#Cc3ccc(F)cc3)cc2[C@H]2[C@@H]1CCN2Cc1nccs1	x	-1[16.7 µM]	11	8	1	x
Cc1ccc(S(=O)(=O)NCC[C@@H]2CC[C@@H](NC(=O)c3ccccn3)[C@H](CO)O2)cc1	x	x	8	-3	3	x
COc1ccc(S(=O)(=O)N[C@H]2CC[C@@H](CC(=O)N3CCc4ccccc4C3)O[C@@H]2CO)cc1	x	x	1	1	0	x
c1ccc2sc(-c3ccc4c(c3)OCO4)nc2c1	-4	3	x	-10	0	49*
CCCCn1c(SCC(=O)Nc2nnc(CC)s2)nc2c1c(=O)n(C)c(=O)n2C	-7	237*	x	1	1	14
CSc1nc(SCC(=O)O)c2sc3nc(-c4ccccc4)c4c(c3c2n1)CCC4	53*	-10	3	5	-1	-3
SMILES	PDI inh	miR122 inh	ERp5 inh	Cneo AK release	PglD DTNB	PvdQ inh
C[C@H](CO)N1C[C@H](C)[C@H](CN(C)Cc2ccc(C(=O)Nc3ccccc3N)cc2)Oc2ccc(NC(=O)Nc3cccc4ccccc34)cc2CC1=O	x	96*[16.7 µM]	-4	-1	-1	x
C[C@H]1CN([C@@H](C)CO)C(=O)c2cc(N(C)C)ccc2O[C@@H]1CN(C)Cc1ccc(C(F)(F)F)cc1	x	78[16.7 µM]	-4	-2	0	x
COCC(=O)N1[C@H](CO)[C@H](c2ccccc2)[C@@H]1CNC(=O)c1ccccn1	x	108*[16.7 µM]	-1	35	0	x
Cc1cc(NCCCn2ccnc2)n2nc(-c3ccc(F)cc3)cc2n1	-1	-2	4	x	x	-7
O=S(=O)(Nc1ccc(C(O)(C(F)(F)F)C(F)(F)F)cc1)c1ccc(Cl)c2nonc12	34*	-7	x	1	-4	x
CO[C@H]1CN(C)C(=O)c2cc(NS(=O)(=O)c3ccc(C)cc3)ccc2OC[C@@H](C)N(C(=O)NC(C)C)C[C@@H]1C	x	x	-5	97*	1	x
CCOC(=O)C1(CCOc2ccccc2)CCN(Cc2ccc(O)c(Cl)c2)CC1	111*	-5	0	2	-5	-21
O=C(c1ccccc1)C(O)(Cc1ccccc1)c1ccccc1 (configuration not stated)	1	168*	-7	-1	-1	12
Cc1cc(Cl)c(S(=O)(=O)Nc2ccc3c(c2)OCCO3)cc1OCC(=O)NC1CCCCC1	2	157*	x	2	-4	-1
C/C=C/c1ccc([C@@H]2[C@H](CO)N(C(C)=O)[C@H]2CNC(=O)c2ccncc2)cc1	x	-12[16.7 µM]	1	-3	-1	x
C[C@H](CO)N1C[C@H](C)[C@@H](CN(C)C(=O)Nc2ccc(C(F)(F)F)cc2)Oc2ccc(N(C)C)cc2C1=O	x	25[16.7 µM]	-3	-1	-1	x
CN1[C@@H]2Cn3c(cccc3=O)[C@H]1[C@@H](C(=O)NCC1CCCCC1)[C@@H]2CO	x	6[16.7 µM]	-3	4	0	x
O=C(Nc1ccc(Cl)cc1)N[C@@H]1CC[C@@H](CCNC(=O)c2cc(Cl)cc(Cl)c2)O[C@H]1CO	x	x	5	x	x	x
CC(C)C(=O)Nc1cc(S(=O)(=O)Nc2cccc(Cl)c2)ccc1Cl	-7	256*	3	1	2	-7
C[C@@H]1CCCCO[C@H](CN(C)C(=O)NC2CCCCC2)[C@@H](C)CN([C@@H](C)CO)C(=O)c2cc(NC(=O)c3ccncc3)ccc2O1	x	-3[16.7 µM]	-1	3	0	x
c1ccc2cc(-c3csnn3)ccc2c1	5	0	x	3	-3	35*
COc1cc2oc3ccccc3c2cc1N(CC(=O)N(C)C)S(=O)(=O)c1ccccc1	-3	114*	x	-2	-173	-7
CCN1C(=O)c2cccc3c(S(=O)(=O)N(C)C)ccc1c23	-2	1	2	-2	5	x
O=c1c(O[C@@H]2O[C@H](CO)C(O)C2O)c(-c2ccc(O)c(O)c2)oc2cc(O)cc(O)c12 (some centres not stated)	41*	-1	x	0	2	-9
O=C1C2C3C=CC(C4CC34)C2C(=O)N1CCc1ccccc1 (configuration not stated)	2	2	x	-1	-4	1
Cc1ccc(S(=O)(=O)N(C)C[C@H]2OCCCC[C@@H](C)Oc3ccc(NC(=O)CCCCCC(=O)Nc4ccccc4N)cc3C(=O)N([C@H](C)CO)C[C@@H]2C)cc1	x	x	15	x	x	x

Source: PubChem BioAssay
